Results from different studies.
Target: Casein kinase I isoform alpha (CSNK1A1, Homo sapiens, UniProt P48729)

CN(c1ccnc(CNc2nc(Nc3ccc4c(c3)CC(=O)N4)ncc2C(F)(F)F)n1)S(C)(=O)=O
remaining binding (cell-free assay, competition with immobilised ligand; 1 µM): 81%

O=C1Cc2c([nH]c3ccc(Br)cc23)-c2ccccc2N1
remaining signal (cell-free assay; 0.5 µM): 95.1%

Nc1cnc(N2CCc3cc(S(=O)(=O)Nc4c(F)cc(Cl)cc4F)cc(N4CCCC4=O)c32)nc1
remaining binding (cell-free assay, competition with immobilised ligand; 1 µM): 100%

CCN1CCN(Cc2ccc(NC(=O)c3ccc(C)c(Oc4ccnc5[nH]ccc45)c3)cc2C(F)(F)F)CC1
inhibition (target engagement in cells, inhibitor, chemoproteomics; A-375; 5 µM): -60.9%

CN(C)C(=O)Cn1cc(-c2nc([C@@](C)(c3ccc(-c4cnc(N)nc4)cc3)C3CC3)no2)cn1
remaining binding (cell-free assay, competition with immobilised ligand; 1 µM): 100%

Cc1cc(Nc2cc(N3CCN(C)CC3)nc(Sc3ccc(NC(=O)C4CC4)cc3)n2)[nH]n1
activity vs control (enzyme activity, inhibitor; 0.5 µM): 96.7%

CCCCNc1ncc2c(-c3ccc(F)cc3)nn(C[C@H]3CC[C@H](N)CC3)c2n1
inhibition (target engagement in cells, inhibitor, chemoproteomics; 20 mM): 79.3%

CC(=O)N1CCC(c2ccc(C(=O)NC3=NCCN3)cc2C(F)(F)F)CC1
remaining binding (cell-free assay, competition with immobilised ligand; 1 µM): 76%

CC(C)(O)[C@H]1CC[C@H](Nc2ccc3ncc(-c4cccc(C(F)(F)F)c4)n3n2)CC1
remaining activity (enzyme activity, inhibitor; 1 µM): 91.4%

CCN1CCN(Cc2ccc(NC(=O)c3ccc(C)c(/C=C/c4cnc5[nH]ccc5c4OC)c3)cc2C(F)(F)F)CC1
inhibition (target engagement in cells, inhibitor, chemoproteomics; A-375; 50 nM): -59.4%

CC(C)(C)c1nc(-c2cccc(NS(=O)(=O)c3c(F)cccc3F)c2F)c(-c2ccnc(N)n2)s1
remaining activity (enzyme activity, inhibitor, radiometric; 1 µM): 94%

CN(C)C1CCN(CC#Cc2nn(C3CCCC3)c3nc(NCc4ccccc4)ncc23)C1 (centres unmarked)
inhibition (enzyme activity, inhibitor, FRET; 0.1 µM): 2%

O=C(Nc1cnn(-c2csc(C(=O)NC3COC3)c2)c1)Nc1ccccc1Cl
remaining activity (enzyme activity, inhibitor; 5 µM): 98.5%

O=Nc1c(-c2c(O)[nH]c3cc(Br)ccc23)[nH]c2ccccc12
activity vs control (enzyme activity, inhibitor; 0.5 µM): 95.1%

Cc1ccc(C(=O)NCc2ccsc2)cc1C#Cc1cn(C(C)C)c2ncnc(N)c12
activity vs control (enzyme activity, inhibitor; 1 µM): 86%

O=C1Nc2ccc(Cl)cc2C1=Cc1cc(Cl)c(O)c(Cl)c1
remaining signal (cell-free assay; 0.5 µM): 92.6%

CCC(=O)N[C@@H]1CC[C@H](C(=O)N(C)c2ccc(-c3nc4ccccc4o3)cc2)C1
remaining binding (cell-free assay, competition with immobilised ligand; 1 µM): 100%
